From ChEMBL document CHEMBL4819011, “Structure-based discovery of 1H-indole-2-carboxamide derivatives as potent ASK1 inhibitors for potential treatment of ulcerative colitis” (Eur J Med Chem, 2021) come the findings set out here.

The target in the first assay is T1, Mitogen-activated protein kinase kinase kinase 5 (Homo sapiens, UniProt Q99683).
T1 sequence (Q99683 whole entry): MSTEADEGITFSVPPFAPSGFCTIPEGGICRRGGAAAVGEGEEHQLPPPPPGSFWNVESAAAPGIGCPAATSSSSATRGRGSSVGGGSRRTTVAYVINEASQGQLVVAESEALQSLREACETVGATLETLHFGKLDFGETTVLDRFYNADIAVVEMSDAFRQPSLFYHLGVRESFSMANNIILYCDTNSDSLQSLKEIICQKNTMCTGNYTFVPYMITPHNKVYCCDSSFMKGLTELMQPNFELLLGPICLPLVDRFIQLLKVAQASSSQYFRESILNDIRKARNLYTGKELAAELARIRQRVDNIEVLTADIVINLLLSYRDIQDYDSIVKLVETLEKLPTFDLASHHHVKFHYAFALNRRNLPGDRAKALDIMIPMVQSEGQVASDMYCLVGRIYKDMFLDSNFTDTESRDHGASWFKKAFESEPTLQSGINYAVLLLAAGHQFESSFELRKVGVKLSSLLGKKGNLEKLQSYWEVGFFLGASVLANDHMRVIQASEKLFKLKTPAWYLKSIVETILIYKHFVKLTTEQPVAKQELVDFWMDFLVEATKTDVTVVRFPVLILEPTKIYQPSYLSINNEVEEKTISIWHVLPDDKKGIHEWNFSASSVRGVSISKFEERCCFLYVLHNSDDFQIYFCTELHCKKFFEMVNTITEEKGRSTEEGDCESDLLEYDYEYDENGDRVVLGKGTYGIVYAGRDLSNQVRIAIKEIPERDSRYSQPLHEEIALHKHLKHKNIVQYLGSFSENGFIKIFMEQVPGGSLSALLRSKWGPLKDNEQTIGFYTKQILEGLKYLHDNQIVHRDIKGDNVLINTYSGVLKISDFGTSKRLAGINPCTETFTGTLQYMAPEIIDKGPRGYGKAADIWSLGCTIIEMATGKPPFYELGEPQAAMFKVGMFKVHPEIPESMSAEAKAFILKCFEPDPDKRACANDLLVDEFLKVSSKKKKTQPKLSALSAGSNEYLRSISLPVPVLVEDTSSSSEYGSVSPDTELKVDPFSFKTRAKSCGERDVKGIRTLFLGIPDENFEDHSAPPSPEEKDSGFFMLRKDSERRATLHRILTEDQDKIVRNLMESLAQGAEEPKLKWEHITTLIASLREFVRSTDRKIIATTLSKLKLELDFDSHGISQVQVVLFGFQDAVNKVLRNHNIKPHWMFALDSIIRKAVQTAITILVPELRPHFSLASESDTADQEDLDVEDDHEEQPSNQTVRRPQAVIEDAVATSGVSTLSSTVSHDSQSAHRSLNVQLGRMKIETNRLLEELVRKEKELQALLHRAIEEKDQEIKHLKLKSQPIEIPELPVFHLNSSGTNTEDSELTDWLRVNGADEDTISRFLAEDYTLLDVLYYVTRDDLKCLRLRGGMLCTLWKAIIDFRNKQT
In words: Inhibition of ASK1 (unknown origin).
Molecule `Cc1cc(F)c(C(=O)Nc2cccc(-c3nncn3[C@@H](C)C(F)(F)F)n2)cc1-n1cnc(C2CC2)c1` returned a 50% inhibitory concentration (IC50) of 4.3 nM.

The target in the next assay is T1, Mitogen-activated protein kinase kinase kinase 5. In words: Inhibition of N-terminal GST-tagged recombinant human full length ASK1 expressed in baculovirus-infected Sf21 cells using STK-Substrate-3 biotin as substrate in presence of ATP measured after 2 hrs by HTRF assay. In a few lines: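 HTRF assay with full-length recombinant human ASK1 at final 2 nM, in buffer containing 5 mM MgCl₂ and 1 mM DTT, 2% DMSO. Reaction run with STK-Substrate 3-biotin (final 2 µM) and ATP for 2 h at rt. STK S3 antibody-Eu then added and incubated a further 1 h. Read at 340 nm excitation and 665 nm emission. IC50 reported as mean ± SD from two independent experiments.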
Consider `CC(C)n1cnnc1-c1cccc(NC(=O)c2cc3ccc(-c4cccnc4)cc3[nH]2)n1`, for which the IC50 amounted to 68.5 nM. On the same count and under the same terms, to `CC(C)n1cnnc1-c1cccc(NC(=O)c2cc3c(-c4cnn(C)c4)cccc3[nH]2)n1` belongs 19.6 nM; to `CC(C)n1cnnc1-c1cccc(NC(=O)c2cc3ccc(-c4cnn(C5CCOCC5)c4)cc3[nH]2)n1`, 73.7 nM. As to `CC(C)n1cnnc1-c1cccc(NC(=O)c2cc3cccc(Cl)c3[nH]2)n1`, the IC50 turned out to be 89.6 nM. For `Cc1c(C(=O)Nc2cccc(-n3cnnn3)c2)oc2ccccc12`, the 50% inhibitory concentration (IC50) came to 16700 nM. On to `CC(C)n1cnnc1-c1cccc(NC(=O)c2cc3cccc(-c4ccsc4)c3[nH]2)n1`, for which the IC50 came to 153 nM.

In the case of `CC(C)n1cnnc1-c1cccc(NC(=O)c2nc3ccccc3s2)n1`, the IC50 was found to be 506 nM. Still for that read-out and setting: to `CC(C)n1cnnc1-c1cccc(NC(=O)c2cc3ccccc3n2C)n1` belongs 743 nM. The same measure, in the same setting: the result for `Cc1c(C(=O)Nc2cccc(-c3nncn3C(C)C)n2)oc2ccccc12` reads 1110 nM. `Cc1c(C(=O)Nc2cccc(-c3nncn3C(C)C)n2)[nH]c2ccccc12`: the IC50 turned out to be 88.2 nM.

With `CC(C)n1cnnc1-c1cccc(NC(=O)c2cc3ccccc3o2)n1`, the IC50 came to 152 nM. For the molecule `CC(C)n1cnnc1-c1cccc(NC(=O)c2cc3ccc(-c4cn[nH]c4)cc3[nH]2)n1`, the concentration for half-maximal inhibition (IC50) stood at 37.5 nM. As for `CC(C)n1cnnc1-c1cccc(NC(=O)c2cc3cccc(-c4cn[nH]c4)c3[nH]2)n1`, the IC50 came to 38.9 nM. As for `CC(C)n1cnnc1-c1cccc(NC(=O)c2cc3cccnc3[nH]2)n1`, the IC50 was 125 nM. As for `CC(C)n1cnnc1-c1cccc(NC(=O)c2cc3cccc(-c4ccncc4)c3[nH]2)n1`, the IC50 worked out at 23.1 nM.

In the case of `CC(C)n1cnnc1-c1cccc(NC(=O)c2cc3cc(-c4cn[nH]c4)ccc3[nH]2)n1`, the IC50 came to 31.6 nM. The same measure, in the same setting: the result for `COc1ccc2cc(C(=O)Nc3cccc(-c4nncn4C(C)C)n3)[nH]c2c1` reads 54.3 nM. For the molecule `CC(=O)Nc1cccc2cc(C(=O)Nc3cccc(-c4nncn4C(C)C)n3)[nH]c12`, the 50% inhibitory concentration (IC50) came out at 240 nM. Same read-out and setting: to `CC(C)n1cnnc1-c1cccc(NC(=O)c2cc3ccccc3[nH]2)n1` belongs 41.4 nM. As for `CCOC(C)n1cc(-c2ccc3cc(C(=O)Nc4cccc(-c5nncn5C(C)C)n4)[nH]c3c2)cn1` (stereo not drawn), the IC50 was 91.1 nM.

`CC(C)n1cnnc1-c1cccc(NC(=O)c2[nH]c3ccccc3c2-c2ccoc2)n1`: the half-inhibitory concentration (IC50) came to 143 nM.

For the molecule `C[C@H](CO)n1cnnc1-c1cccc(NC(=O)c2cc3ccccc3[nH]2)n1`, the IC50 was 65.5 nM.
